These results are taken from ChEMBL document CHEMBL3217723, “Optimizing PK properties of cyclic peptides: the effect of side chain substitutions on permeability and clearance()” (Medchemcomm, 2012).

*1 amine or outer side, *2 acyl side, *3 side chain or, on linkers, in order; H or OH if unused. Where a SMILES comes first, the peptide text is derived from it. [ ]: non-standard residue; d: D form. NMeAbu(4-morpholino) = CN[C@@H](CCN1CCOCC1)C(=O)O; X1 = CN([C@@H](CCN1CCCCC1)C(=O)[*:2])[*:1]; NMeW = CN[C@@H](Cc1c[nH]c2ccccc12)C(=O)O; NMeY = CN[C@@H](Cc1ccc(O)cc1)C(=O)O; NMeCha = CN[C@@H](CC1CCCCC1)C(=O)O; NMeLys(Me) = CNCCCC[C@H](NC)C(=O)O; dNMeL = CN[C@H](CC(C)C)C(=O)O; NMeK = CN[C@@H](CCCCN)C(=O)O; NMeA = CN[C@@H](C)C(=O)O A value given as a limit tells only on which side of the number the result lay.

Series [1] can be described thus: Lipophilicity, log D of the compound at pH 7.4 by shake-flask method. It is filed as physicochemical. To be noted: buffer.
Series [2] can be described thus: Terminal elimination half life in Wistar-Han rat at 1 mg/kg, iv. The series is classed as ADME, organism-based. Details: dose 1 mg/kg, route intravenous. To be noted: in vivo, read-out: beta t1/2 (converted).
Series [3] can be described thus: Terminal elimination half life in Wistar-Han rat at 10 mg/kg, po. The series is classed as ADME, organism-based. Details: dose 10 mg/kg, route oral. To be noted: in vivo, read-out: beta t1/2 (converted). Summed up:
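Male Wistar-Hannover rats (230–250 g, n = 3), jugular-cannulated, were fasted overnight and dosed by oral gavage. Vehicle depended on compound: SEDDS/water or propylene glycol/sodium phosphate pH 7.4. Blood was collected at 0.083–24 h into K2EDTA and the plasma analyzed by LC-MS/MS. Terminal half-life came from the non-compartmental ln-concentration slope.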

The nature of series [4]: Tmax in male Wistar-Han rat at 10 mg/kg, po. To be noted: in vivo. It is filed as ADME, organism-based. Further details: dose 10 mg/kg, route oral.
Series [5] in a line: AUC (0 to infinity) in male Wistar-Han rat at 10 mg/kg, po. It is filed as ADME, organism-based. Details: time infinity, dose 10 mg/kg, route oral. To be noted: plasma. The procedure, abridged: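 Jugular vein-cannulated male Wistar-Hannover rats (230-250 g), n = 3, fasted overnight and fed after the 4 h sample; oral dosing in the i.v. formulations, except the SEDDS formulation used 90% water. Serial blood 0.083–24 h, K2EDTA plasma, LC-MS/MS against standard curve; non-compartmental AUC0-∞ by linear trapezoid rule.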

Series [6] in a line: Intrinsic clearance in human liver microsomes by LC-MS/MS analysis. To be noted: read-out: CLH. It is filed as ADME. Summed up:
(§1)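 Compound at 1 µM with liver microsomes (CYP 0.25 µM) in 0.1 M potassium phosphate, pH 7.4, at 37 °C. Final solvent was 0.975% acetonitrile and 0.025% DMSO. Mix prewarmed 5 min, then started with 1.3 mM NADPH; no-NADPH controls were run. Sampled at 0–60 min into acetonitrile and followed by LC-MS/MS for substrate loss. T1/2 was scaled to CLint by the well-stirred model.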
On the technique in general: Liver microsomes are a subcellular fraction often used to study metabolism.

A short description of series [7]: AUC (0 to infinity) in male Wistar-Han rat at 1 mg/kg, iv. The series is classed as ADME, organism-based. Details: time infinity, dose 1 mg/kg, route intravenous. To be noted: plasma.
The nature of series [8]: Cmax in male Wistar-Han rat at 10 mg/kg, po. It is filed as ADME, organism-based. Details: dose 10 mg/kg, route oral. To be noted: in vivo.
The nature of series [9]: Apparent permeability from apical to basolateral side in human Caco2 cells by LC-MS/MS analysis. It is filed as ADME, cell-based. To be noted: Caco-2. A general note: Passage across Caco-2 layers is used to estimate intestinal permeability.
The nature of series [10]: Volume of distribution at steady state in male Wistar-Han rat at 1 mg/kg, iv. Details: dose 1 mg/kg, route intravenous. The series is classed as ADME, organism-based. To be noted: in vivo, read-out: Vdss.
Series [11] in a line: Intrinsic clearance in rat liver microsomes by LC-MS/MS analysis. The series is classed as ADME. To be noted: read-out: CLH. The procedure, abridged: as §1
The nature of series [12]: Plasma clearance in male Wistar-Han rat at 1 mg/kg, iv. It is filed as ADME, organism-based. Further details: dose 1 mg/kg, route intravenous.
Series [13] is described as follows: Oral bioavailability in male Wistar-Han rat at 10 mg/kg. It is filed as ADME, organism-based. To be noted: in vivo. The procedure, abridged: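 Male Wistar-Hannover rats (230-250 g, cannulated; n = 3) fasted overnight, fed after the 4 h sample, and dosed orally in the i.v. formulations or 10% SEDDS:90% water. Serial blood sampled 0.083–24 h into K2EDTA. Plasma measured by LC-MS/MS against a standard curve. Cmax and Tmax read from individual profiles; F = oral AUC0-∞ relative to i.v. AUC0-∞.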

Broadly, the logD is lipophilicity at a set pH, counting ionised and neutral species. A high value points to a more lipophilic compound. In the case of `CC(C)C[C@@H]1NC(=O)[C@H](Cc2ccc(O)cc2)N(C)C(=O)[C@H]2CCCN2C(=O)[C@H](CC(C)C)NC(=O)[C@H](CC2CCCCC2)N(C)C(=O)[C@@H](CC(C)C)N(C)C1=O` (cyclo(L[dNMeL][NMeCha]L[dP][NMeY])), the logD in [1] is 5.09.

By Tmax is commonly meant the time from dosing to the highest level. One may read the AUC(0-inf) as the area under the concentration-time curve extrapolated to infinity. The low end stands for low exposure, the high end for high exposure. Usually Cmax stands for the highest concentration seen after dosing. As a reminder, the Papp A→B is how fast a substance crosses the layer from the apical side. As usually defined, the clearance is the volume of plasma or blood freed of the substance per unit of time. Low values mean inefficient removal, high ones efficient removal. A word on the bioavailability: it is dose-corrected exposure relative to a reference, in per cent. A lower bioavailability goes with little systemic uptake. Turning to `CC(C)C[C@@H]1NC(=O)[C@H](Cc2ccc(O)cc2)N(C)C(=O)[C@H]2CCCN2C(=O)[C@H](CC(C)C)NC(=O)[C@H](CCCCN)N(C)C(=O)[C@@H](CC(C)C)N(C)C1=O` (cyclo(L[dNMeL][NMeK]L[dP][NMeY])), the results for the half-life in [2] and in [3] were 1.01 h and 1.56 h, respectively. The same compound displayed a logD in [1] of 0.678. In addition, in series [4], the Tmax was 1.56 h. The AUC(0-inf) in series [5] was 18.1 ng·h/mL; in series [7], 1640 ng·h/mL. The CLint scaled in series [6] was less than 8 mL/min/kg; in [11], less than 9 mL/min/kg. For the same compound, the peak level in series [8] (Cmax) was 18.3 ng/mL. In addition, the Papp A→B in [9] turned out to be 0.09 ×10⁻⁶ cm/s. In addition, in series [10], the Vd was 0.93 L/kg. The same compound gave a clearance in [12] of 10.4 mL/min/kg. This compound came in with a bioavailability in series [13] of 0.09%.

`CC(C)C[C@@H]1NC(=O)[C@H](Cc2ccc(O)cc2)N(C)C(=O)[C@H]2CCCN2C(=O)[C@H](CC(C)C)NC(=O)[C@H](CCN2CCOCC2)N(C)C(=O)[C@@H](CC(C)C)N(C)C1=O` (cyclo(L[dNMeL][NMeAbu(4-morpholino)]L[dP][NMeY])): in series [1], the log distribution coefficient (logD) was found to be 2.79. Moreover, the CLint scaled in [6] was found to be 16 mL/min/kg.

In series [1], `CC(C)C[C@@H]1NC(=O)[C@H](Cc2ccc(O)cc2)N(C)C(=O)[C@H]2CCCN2C(=O)[C@H](CC(C)C)NC(=O)[C@H](Cc2ccc(O)cc2)N(C)C(=O)[C@@H](CC(C)C)N(C)C1=O` (cyclo(L[dNMeL][NMeY]L[dP][NMeY])) gave a logD of 3.82. Besides, the CLint scaled in series [6] is 29 mL/min/kg.

The compound `CNCCCC[C@H]1C(=O)N[C@@H](CC(C)C)C(=O)N2CCC[C@@H]2C(=O)N(C)[C@@H](Cc2ccc(O)cc2)C(=O)N[C@@H](CC(C)C)C(=O)N(C)[C@H](CC(C)C)C(=O)N1C` (cyclo(L[dNMeL][NMeLys(Me)]L[dP][NMeY])) displayed a logD in [1] of 0.723. Besides, the CLint scaled in [6] was 9 mL/min/kg.

In turn, `CC(C)C[C@@H]1NC(=O)[C@H](Cc2ccc(O)cc2)N(C)C(=O)[C@H]2CCCN2C(=O)[C@H](CC(C)C)NC(=O)[C@H](CCN2CCCCC2)N(C)C(=O)[C@@H](CC(C)C)N(C)C1=O` (cyclo(L[dNMeL][X1]L[dP][NMeY])) showed a logD in series [1] of 2.2. In [6], the CLint scaled is less than 8 mL/min/kg.

For the compound `CC(C)C[C@@H]1NC(=O)[C@H](Cc2ccc(O)cc2)N(C)C(=O)[C@H]2CCCN2C(=O)[C@H](CC(C)C)NC(=O)[C@H](C)N(C)C(=O)[C@@H](CC(C)C)N(C)C1=O` (cyclo(L[dNMeL][NMeA]L[dP][NMeY])), the pH-dependent lipophilicity (logD) in series [1] was found to be 3.64. Moreover, in series [6], the CLint scaled came out at 190 mL/min/kg.

Turning to `CC(C)C[C@@H]1NC(=O)[C@H](Cc2ccc(O)cc2)N(C)C(=O)[C@H]2CCCN2C(=O)[C@H](CC(C)C)NC(=O)[C@H](Cc2c[nH]c3ccccc23)N(C)C(=O)[C@@H](CC(C)C)N(C)C1=O` (cyclo(L[dNMeL][NMeW]L[dP][NMeY])), the logD in series [1] was 4.07. Also, in [6], the CLint scaled was 56 mL/min/kg.
